Laboratory results: ChEMBL document CHEMBL1122622, “Carbocyclic analogues of xylofuranosylpurine nucleosides. Synthesis and antitumor activity” (J Med Chem, 1984)

Substrate: Nc1ncnc2c1ncn2[C@@H]1O[C@H](CO)[C@@H](O)[C@H]1O
Test: Compound was evaluated for the kinetic constant on adenosine deaminase and expressed as Km
Outline: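 Calf intestinal adenosine deaminase (type III). Adenosine was mixed with a range of test compound concentrations in 1 mL 0.05 M phosphate buffer, pH 7.5, at 25 °C. Reactions were started with 20 milliunits of enzyme, and deamination was followed as the fall in absorbance at 265 nm. Kinetic constants came from Wilkinson analysis, with each point the mean of triplicates.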

B1: Adenosine deaminase (Mus musculus), P03958 (protein)
chain: MAQTPAFNKPKVELHVHLDGAIKPETILYFGKKRGIALPADTVEELRNIIGMDKPLSLPGFLAKFDYYMPVIAGCREAIKRIAYEFVEMKAKEGVVYVEVRYSPHLLANSKVDPMPWNQTEGDVTPDDVVDLVNQGLQEGEQAFGIKVRSILCCMRHQPSWSLEVLELCKKYNQKTVVAMDLAGDETIEGSSLFPGHVEAYEGAVKNGIHRTVHAGEVGSPEVVREAVDILKTERVGHGYHTIEDEALYNRLLKENMHFEVCPWSSYLTGAWDPKTTHAVVRFKNDKANYSLNTDDPLIFKSTLDTDYQMTKKDMGFTEEEFKRLNINAAKSSFLPEEEKKELLERLYREYQ
Km: 7.8 µM
